One may read the inhibition as the share of the control response that was lost under treatment. A word on the pEC50: it is −log10 of the EC50, conventionally taken in molar units. A high value points to a small EC50.

The target in data set [1] is Non-selective voltage-gated ion channel VDAC1 (Homo sapiens) (UniProt P21796). Briefly: Binding affinity to VDAC1 (unknown origin) at 10 uM using itraconazole as probe by photoaffinity probe competitor assay.
For a further data set, the target named is CYP3A4 (Homo sapiens, UniProt P08684). Kind of data set: Inhibition of human liver microsome CYP3A4 at 1 uM expressed in baculosomes using fluorogenic-DBOMF as substrate preincubated for 10 mins followed by substrate addition and measured after 60 mins by fluorescence based assay. It counts as ADME, microsomes. Conditions: recombinant CYP3A4 expressed in baculosomes, probe DBOMF (fluorogenic). An outline of the steps:
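CYP3A4 baculosomes preincubated with drug at 1 µM for 10 min at 37 °C before Vivid green substrate added. Fluorescence (ex/em 485/520) read 60 min after substrate addition. Percent inhibition set against 10 μM ketoconazole as the 100% control; mean ± SD of three independent experiments run in triplicate.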

Data set [2] has as its system HUVEC. Kind of data set: Binding affinity to NPC1/VDAC1 in HUVEC assessed as reduction in mTOR phosphorylation at Ser2481 residue up to 1 uM after 24 hrs Western blot analysis. Conditions: Homo sapiens. Format: cell-based. An outline of the steps: (§1)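 HUVEC treated with 0.01, 0.03, 0.1, 0.3 or 1 μM drug, or DMSO, for 24 h. Lysed in RIPA buffer, protein normalized, then run on Western blot: 5% BSA block 1 h, primary antibody overnight at 4 °C, secondary 1 h, chemiluminescence imaging. Band gray value and area quantified; mean ± SD of three independent experiments.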
(In western blotting, separated proteins are transferred to a membrane and probed.)

In data set [3] the target is Non-selective voltage-gated ion channel VDAC1 (Homo sapiens) (UniProt P21796). Briefly: Binding affinity to VDAC1 in HUVEC assessed as AMPK phosphorylation at Thr172 residue after 24 hrs by Western blot analysis. Format: cell-based.
The test system of data set [4] is HUVEC. Kind of data set: Binding affinity to NPC1/VDAC1 in HUVEC assessed as reduction in mTOR-mediated S6K phosphorylation at Thr389 residue up to 1 uM after 24 hrs Western blot analysis. The following applies: Homo sapiens. It counts as cell-based. An outline of the steps:
as §1

The target in the next data set is Cytochrome P450 3A4 (Homo sapiens, UniProt P08684). Kind of data set: Inhibition of human liver microsome CYP3A4 expressed in baculosomes using fluorogenic-DBOMF as substrate preincubated for 10 mins followed by substrate addition and measured after 60 mins by fluorescence based assay. It counts as ADME, microsomes. On the technique in general: Liver microsomes are vesicles of endoplasmic reticulum, rich in cytochrome P450 enzymes.

Data set [5] concerns the target T1, NPC intracellular cholesterol transporter 1 (Homo sapiens) (UniProt O15118).
T1 sequence (whole entry): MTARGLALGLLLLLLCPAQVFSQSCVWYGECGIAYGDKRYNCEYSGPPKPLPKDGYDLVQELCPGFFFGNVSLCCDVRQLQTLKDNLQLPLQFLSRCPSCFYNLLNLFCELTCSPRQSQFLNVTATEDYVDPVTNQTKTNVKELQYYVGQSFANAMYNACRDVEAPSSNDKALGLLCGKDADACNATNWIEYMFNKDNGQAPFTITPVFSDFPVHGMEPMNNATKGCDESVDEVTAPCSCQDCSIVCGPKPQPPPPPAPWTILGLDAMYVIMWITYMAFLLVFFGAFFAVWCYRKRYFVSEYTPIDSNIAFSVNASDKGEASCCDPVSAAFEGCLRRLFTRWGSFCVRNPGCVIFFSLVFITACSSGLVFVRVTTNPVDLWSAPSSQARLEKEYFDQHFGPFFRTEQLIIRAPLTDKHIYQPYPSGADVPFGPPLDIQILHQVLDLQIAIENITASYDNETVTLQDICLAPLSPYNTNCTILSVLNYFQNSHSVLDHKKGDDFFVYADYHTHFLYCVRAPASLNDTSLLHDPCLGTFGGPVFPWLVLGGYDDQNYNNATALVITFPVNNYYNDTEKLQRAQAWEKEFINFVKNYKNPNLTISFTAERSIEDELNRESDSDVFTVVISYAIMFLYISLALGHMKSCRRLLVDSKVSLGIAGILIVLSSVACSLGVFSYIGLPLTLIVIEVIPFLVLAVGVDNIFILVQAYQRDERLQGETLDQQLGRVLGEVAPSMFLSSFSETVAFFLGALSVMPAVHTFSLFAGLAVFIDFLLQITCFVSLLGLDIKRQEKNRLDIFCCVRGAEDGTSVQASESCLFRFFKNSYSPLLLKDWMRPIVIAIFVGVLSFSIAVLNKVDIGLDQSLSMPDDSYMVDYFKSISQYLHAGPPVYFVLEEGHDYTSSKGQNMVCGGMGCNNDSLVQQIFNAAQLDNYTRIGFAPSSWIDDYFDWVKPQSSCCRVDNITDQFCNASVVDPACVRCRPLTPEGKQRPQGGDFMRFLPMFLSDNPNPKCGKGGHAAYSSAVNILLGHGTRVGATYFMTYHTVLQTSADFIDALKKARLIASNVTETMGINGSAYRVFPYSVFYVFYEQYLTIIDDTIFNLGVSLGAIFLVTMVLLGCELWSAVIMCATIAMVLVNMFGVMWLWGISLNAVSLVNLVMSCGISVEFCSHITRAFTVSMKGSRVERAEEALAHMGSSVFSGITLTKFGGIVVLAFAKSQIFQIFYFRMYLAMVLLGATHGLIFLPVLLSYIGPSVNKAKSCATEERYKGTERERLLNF
Kind of data set: Binding affinity to NPC1 in HUVEC assessed as increase in cholesterol accumulation in late endosome/lysosome at 0.2 uM after 14 hrs by filipin staining-based confocal microscopy. Format: cell-based. An outline of the steps: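 Methods give HUVEC (2,000) on chamber slides, settled overnight, then 0.1 µM drug or DMSO for 14 h; legend gives 0.2 μM for 24 h. Cells fixed in 4% paraformaldehyde for 15 min, then stained with 50 µg/ml filipin for 1 h in the dark. Imaged by confocal microscopy at 360/460 nm.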

For data set [6], the target named is Non-selective voltage-gated ion channel VDAC1 (Homo sapiens) (UniProt P21796). Briefly: Binding affinity to VDAC1 in HUVEC assessed as ACC1 phosphorylation at Ser79 residue at 0.01 to 1 uM after 24 hrs by Western blot analysis. It counts as cell-based. An outline of the steps: as §1

pEC50: −log10 of the molar value. Activity calls are given as the source filed them. The rule behind the calls is not given here.

Sequence of Non-selective voltage-gated ion channel VDAC1 (Homo sapiens) (P21796 whole entry): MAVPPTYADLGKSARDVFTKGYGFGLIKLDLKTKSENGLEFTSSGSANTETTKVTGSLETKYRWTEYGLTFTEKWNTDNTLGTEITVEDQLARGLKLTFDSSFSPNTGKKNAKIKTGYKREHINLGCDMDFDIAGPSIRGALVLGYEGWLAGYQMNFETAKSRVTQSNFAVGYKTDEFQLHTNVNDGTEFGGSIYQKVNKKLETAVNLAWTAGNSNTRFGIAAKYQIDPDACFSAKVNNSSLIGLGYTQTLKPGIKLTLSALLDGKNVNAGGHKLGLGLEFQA
Sequence of Cytochrome P450 3A4 (P08684 whole entry): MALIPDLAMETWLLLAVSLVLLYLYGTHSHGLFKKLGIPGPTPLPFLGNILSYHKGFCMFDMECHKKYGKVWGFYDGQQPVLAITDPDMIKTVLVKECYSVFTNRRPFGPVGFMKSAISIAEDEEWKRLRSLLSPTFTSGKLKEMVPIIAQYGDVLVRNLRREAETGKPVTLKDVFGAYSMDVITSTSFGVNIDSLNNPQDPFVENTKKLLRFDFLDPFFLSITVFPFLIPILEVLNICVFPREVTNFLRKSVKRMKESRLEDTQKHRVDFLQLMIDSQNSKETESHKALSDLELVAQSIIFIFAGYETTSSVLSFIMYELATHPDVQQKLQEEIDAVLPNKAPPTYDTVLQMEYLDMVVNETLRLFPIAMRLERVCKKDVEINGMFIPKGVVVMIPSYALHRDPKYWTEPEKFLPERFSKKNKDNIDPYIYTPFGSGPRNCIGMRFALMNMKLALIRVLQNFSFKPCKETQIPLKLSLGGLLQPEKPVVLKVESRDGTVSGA
Sequence of CYP3A4 (P08684 whole entry): as above

Consider `CCC(C)n1ncn(-c2ccc(N3CCN(c4ccc(OC[C@@H]5CO[C@@](Cn6cnnn6)(c6ccc(Cl)cc6Cl)O5)cc4)CC3)cc2)c1=O` (stereo partly drawn), for which the result (in data set [1]; in the data set with HUVEC [2]; in the data set on HUVEC [4]; in data set [5]; in data set [6]) was Active. The inhibition at 1 h, 1 µM on CYP3A4 worked out at 2%. In data set [3], the Activity result is “Dose-dependent effect”. The same molecule gave a pEC50 at Cytochrome P450 3A4 of less than 4.70.

These data come from ChEMBL document CHEMBL4257594 (J Med Chem, 2018).
